Results: ChEMBL document CHEMBL1158565, “Antagonism of 4-substituted 1,4-dihydropyridine-3,5-dicarboxylates toward voltage-dependent L-type Ca2+ channels Ca V 1.3 and Ca V 1.2” (Bioorg Med Chem, 2010)

Experiments:
[1] = molecular target: T1, Voltage-dependent L-type calcium channel subunit alpha-1C (Oryctolagus cuniculus, UniProt P15381); test: Antagonist activity at rabbit Cav1.2 expressed in tsA201 cells assessed as inhibition of voltage pulse-induced calcium current at 100 nM by whole-cell patch-clamp recording
[2] = Selectivity ratio of antagonist activity at rat Cav1.3 to antagonist activity at rabbit Cav1.2 at 100 nM; format: functional
Outline: (§1)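 Percent inhibition of Cav1.3 current was divided by that of Cav1.2 at the same concentration. Currents were from whole-cell patch clamp in transiently transfected tsA201 cells: Ba2+ bath, pH 7.4, steps from -60 mV, about 22 °C.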

[3] = molecular target: Voltage-dependent L-type calcium channel subunit alpha-1D (Rattus norvegicus) (UniProt P27732); test: Antagonist activity at rat Cav1.3 expressed in HEK293 cells assessed as inhibition of voltage pulse-induced calcium current at 100 nM by whole-cell patch-clamp recording
[4] = Selectivity ratio of antagonist activity at rat Cav1.3 to antagonist activity at rabbit Cav1.2 at 200 nM; format: functional
Outline: as §1

[5] = molecular target: Voltage-dependent L-type calcium channel subunit alpha-1D (Rattus norvegicus) (UniProt P27732); test: Antagonist activity at rat Cav1.3 expressed in HEK293 cells assessed as inhibition of voltage pulse-induced calcium current at 200 nM by FLIPR calcium 4 assay; format: functional, cell-based; settings: in the assay text read “by whole-cell patch-clamp recording” for “by FLIPR calcium 4 assay”
Outline: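 Whole-cell patch clamp on tsA201 cells transiently cotransfected with rabbit Cav1.2 α1C or rat Cav1.3 α1D, Cavβ3 and Cavα2δ-1 (1:1:1) plus GFP. GFP cells were recorded after replating at 48 h. Bath (mM): 110 NaCl, 1 MgCl2, 10 BaCl2, 10 HEPES, 10 glucose, 20 CsCl, pH 7.4. Compound was diluted from DMSO stock and perfused. Pulses ran from -60 mV to +10 or 0 mV with tetrodotoxin at about 22 °C. Read-out was percent current inhibition.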

[6] = molecular target: T1, Voltage-dependent L-type calcium channel subunit alpha-1C; test: Antagonist activity at rabbit Cav1.2 expressed in tsA201 cells assessed as inhibition of voltage pulse-induced calcium current at 200 nM by whole-cell patch-clamp recording
[7] = molecular target: Voltage-dependent L-type calcium channel subunit alpha-1D (Rattus norvegicus, UniProt P27732); test: Antagonist activity at rat Cav1.3 expressed in HEK293 cells assessed as inhibition of voltage pulse-induced calcium current by FLIPR calcium 4 assay; format: functional, cell-based
Outline: (§2)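 HEK293 lines stably expressing Cavβ3 and Cavα2δ-1 plus Cav1.2 α1C (rabbit) or Cav1.3 α1D (rat) were selected with zeocin/hygromycin. Calcium signals were read by FLIPR with Calcium 4 dye. IC50 came from 11-point dose-response curves. Signal percentage error (SD/mean) was 6.4% for Cav1.2 and 4.1% for Cav1.3 cells.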

[8] = molecular target: T1, Voltage-dependent L-type calcium channel subunit alpha-1C; test: Antagonist activity at rabbit Cav1.2 expressed in HEK293 cells assessed as inhibition of voltage pulse-induced calcium current by FLIPR calcium 4 assay; format: functional, cell-based
Outline: as §2

T1 sequence (P15381 whole entry): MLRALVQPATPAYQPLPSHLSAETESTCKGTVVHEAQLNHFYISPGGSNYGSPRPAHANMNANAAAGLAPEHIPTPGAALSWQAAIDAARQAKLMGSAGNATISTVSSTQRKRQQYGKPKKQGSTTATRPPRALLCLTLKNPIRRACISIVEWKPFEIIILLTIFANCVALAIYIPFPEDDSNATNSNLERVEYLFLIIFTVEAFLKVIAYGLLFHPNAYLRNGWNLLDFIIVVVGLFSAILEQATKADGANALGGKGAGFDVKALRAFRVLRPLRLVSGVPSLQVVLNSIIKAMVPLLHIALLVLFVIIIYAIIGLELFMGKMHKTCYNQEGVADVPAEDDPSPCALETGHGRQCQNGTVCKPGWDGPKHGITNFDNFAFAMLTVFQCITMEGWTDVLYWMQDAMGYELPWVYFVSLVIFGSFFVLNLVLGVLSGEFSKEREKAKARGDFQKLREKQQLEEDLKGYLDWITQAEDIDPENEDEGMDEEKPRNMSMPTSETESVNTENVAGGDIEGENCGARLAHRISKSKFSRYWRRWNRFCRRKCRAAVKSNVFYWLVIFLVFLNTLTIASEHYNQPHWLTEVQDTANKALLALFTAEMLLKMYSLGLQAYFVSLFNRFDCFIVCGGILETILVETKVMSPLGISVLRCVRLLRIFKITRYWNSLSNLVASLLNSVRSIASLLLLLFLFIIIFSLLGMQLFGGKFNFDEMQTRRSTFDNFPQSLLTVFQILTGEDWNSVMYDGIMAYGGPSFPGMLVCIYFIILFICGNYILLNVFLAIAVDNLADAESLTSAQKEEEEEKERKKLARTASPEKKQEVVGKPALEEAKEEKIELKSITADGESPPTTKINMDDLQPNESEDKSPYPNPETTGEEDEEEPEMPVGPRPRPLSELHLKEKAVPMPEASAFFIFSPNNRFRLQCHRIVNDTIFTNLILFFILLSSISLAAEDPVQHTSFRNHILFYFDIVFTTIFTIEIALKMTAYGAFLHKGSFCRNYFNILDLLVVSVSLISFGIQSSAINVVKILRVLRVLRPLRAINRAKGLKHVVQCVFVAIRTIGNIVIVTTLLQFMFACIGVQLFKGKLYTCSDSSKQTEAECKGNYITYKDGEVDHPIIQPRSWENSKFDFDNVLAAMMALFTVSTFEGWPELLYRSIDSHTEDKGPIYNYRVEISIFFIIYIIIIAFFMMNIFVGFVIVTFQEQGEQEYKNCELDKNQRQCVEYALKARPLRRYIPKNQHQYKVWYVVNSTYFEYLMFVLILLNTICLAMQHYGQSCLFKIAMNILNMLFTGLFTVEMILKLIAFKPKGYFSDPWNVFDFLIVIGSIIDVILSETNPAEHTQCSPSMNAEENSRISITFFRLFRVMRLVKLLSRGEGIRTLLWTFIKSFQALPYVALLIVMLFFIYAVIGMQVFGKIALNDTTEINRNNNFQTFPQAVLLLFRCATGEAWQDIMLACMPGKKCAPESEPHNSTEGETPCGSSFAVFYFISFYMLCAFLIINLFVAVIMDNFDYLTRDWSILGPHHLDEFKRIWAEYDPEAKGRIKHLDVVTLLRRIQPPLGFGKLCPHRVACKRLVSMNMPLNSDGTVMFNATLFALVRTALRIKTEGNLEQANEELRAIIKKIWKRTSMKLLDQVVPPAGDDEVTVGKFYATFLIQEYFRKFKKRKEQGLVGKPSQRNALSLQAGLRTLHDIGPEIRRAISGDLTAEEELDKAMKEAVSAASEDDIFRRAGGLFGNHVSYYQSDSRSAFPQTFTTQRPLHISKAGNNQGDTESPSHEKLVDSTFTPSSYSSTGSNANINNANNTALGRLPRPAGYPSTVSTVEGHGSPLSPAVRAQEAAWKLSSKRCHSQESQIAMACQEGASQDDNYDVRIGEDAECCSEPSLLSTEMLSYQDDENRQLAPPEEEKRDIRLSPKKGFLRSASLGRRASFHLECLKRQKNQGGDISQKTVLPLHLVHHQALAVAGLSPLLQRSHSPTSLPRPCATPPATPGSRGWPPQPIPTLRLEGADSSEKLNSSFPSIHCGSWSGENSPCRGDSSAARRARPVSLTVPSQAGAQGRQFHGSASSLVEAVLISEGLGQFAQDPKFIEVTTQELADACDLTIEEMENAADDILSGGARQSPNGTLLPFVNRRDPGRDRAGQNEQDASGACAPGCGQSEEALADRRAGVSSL
Chain of Voltage-dependent L-type calcium channel subunit alpha-1D (P27732 whole entry): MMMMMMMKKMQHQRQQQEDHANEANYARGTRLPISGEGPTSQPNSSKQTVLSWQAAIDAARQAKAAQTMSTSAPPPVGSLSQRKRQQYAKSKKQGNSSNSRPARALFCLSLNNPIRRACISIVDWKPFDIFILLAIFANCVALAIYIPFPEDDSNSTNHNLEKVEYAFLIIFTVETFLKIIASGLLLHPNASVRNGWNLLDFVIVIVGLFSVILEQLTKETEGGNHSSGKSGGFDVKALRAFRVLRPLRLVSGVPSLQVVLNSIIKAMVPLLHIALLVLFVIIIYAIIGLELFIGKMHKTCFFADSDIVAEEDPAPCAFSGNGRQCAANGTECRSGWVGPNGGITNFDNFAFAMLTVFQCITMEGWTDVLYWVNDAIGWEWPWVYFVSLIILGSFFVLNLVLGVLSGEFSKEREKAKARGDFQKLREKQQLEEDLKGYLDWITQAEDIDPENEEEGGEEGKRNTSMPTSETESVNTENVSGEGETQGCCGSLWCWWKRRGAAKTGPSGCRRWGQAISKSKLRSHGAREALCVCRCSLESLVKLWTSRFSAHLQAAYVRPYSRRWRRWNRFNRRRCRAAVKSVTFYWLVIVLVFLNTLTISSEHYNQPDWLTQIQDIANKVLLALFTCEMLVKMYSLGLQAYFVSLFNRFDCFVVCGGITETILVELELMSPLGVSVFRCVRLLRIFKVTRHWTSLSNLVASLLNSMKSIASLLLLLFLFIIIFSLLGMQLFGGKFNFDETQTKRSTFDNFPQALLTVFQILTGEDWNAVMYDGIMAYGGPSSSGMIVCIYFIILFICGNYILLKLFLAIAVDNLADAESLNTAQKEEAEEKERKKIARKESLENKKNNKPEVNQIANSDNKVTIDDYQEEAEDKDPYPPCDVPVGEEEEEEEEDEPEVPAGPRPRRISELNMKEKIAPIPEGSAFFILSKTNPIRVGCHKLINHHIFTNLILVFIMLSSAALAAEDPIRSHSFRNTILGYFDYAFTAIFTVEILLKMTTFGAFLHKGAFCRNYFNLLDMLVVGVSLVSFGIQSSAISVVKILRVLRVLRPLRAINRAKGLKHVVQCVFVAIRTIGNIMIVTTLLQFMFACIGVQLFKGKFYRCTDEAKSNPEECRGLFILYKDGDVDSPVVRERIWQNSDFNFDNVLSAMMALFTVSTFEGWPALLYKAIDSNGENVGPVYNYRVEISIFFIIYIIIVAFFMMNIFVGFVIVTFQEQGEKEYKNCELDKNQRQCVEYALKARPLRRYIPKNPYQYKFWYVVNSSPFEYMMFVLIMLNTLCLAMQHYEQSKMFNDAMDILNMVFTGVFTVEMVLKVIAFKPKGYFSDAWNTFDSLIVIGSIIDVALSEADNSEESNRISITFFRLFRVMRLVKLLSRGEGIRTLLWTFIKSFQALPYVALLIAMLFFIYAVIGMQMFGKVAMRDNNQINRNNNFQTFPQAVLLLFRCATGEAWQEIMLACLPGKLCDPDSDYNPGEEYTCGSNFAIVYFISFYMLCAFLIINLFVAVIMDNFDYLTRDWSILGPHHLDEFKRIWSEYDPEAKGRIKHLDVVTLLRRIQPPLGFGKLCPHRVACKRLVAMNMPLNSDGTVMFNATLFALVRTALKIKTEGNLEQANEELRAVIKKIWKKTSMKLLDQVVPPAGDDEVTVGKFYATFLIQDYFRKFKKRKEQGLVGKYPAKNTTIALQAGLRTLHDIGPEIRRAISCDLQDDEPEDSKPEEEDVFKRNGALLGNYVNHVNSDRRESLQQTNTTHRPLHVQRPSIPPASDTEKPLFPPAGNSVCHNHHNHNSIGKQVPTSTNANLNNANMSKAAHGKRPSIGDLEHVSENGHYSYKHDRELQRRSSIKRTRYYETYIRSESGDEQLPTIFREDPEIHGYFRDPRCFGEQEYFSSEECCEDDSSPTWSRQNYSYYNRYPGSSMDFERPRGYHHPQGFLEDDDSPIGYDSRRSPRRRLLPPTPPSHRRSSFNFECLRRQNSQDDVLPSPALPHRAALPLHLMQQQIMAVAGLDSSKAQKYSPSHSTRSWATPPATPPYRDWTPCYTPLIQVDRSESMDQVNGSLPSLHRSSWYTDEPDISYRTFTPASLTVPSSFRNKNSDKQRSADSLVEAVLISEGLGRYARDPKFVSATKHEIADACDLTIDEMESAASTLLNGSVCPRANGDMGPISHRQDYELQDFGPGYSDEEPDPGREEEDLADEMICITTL
Chain of Voltage-dependent L-type calcium channel subunit alpha-1D (Rattus norvegicus) (P27732 whole entry, the tested form may be a part): as the sequence (P27732 whole entry) above

SMILES | Selectivity ratio [4] | inhibition [5] [%] | inhibition at 0.2 µM [6] [%] | IC50 [7] [nM] | IC50 [8] [nM] | further results
CCCC1=C(C(=O)OCC)C(c2cccc([N+](=O)[O-])c2)C(C(=O)OCC)=C(CCC)N1 |  |  |  |  |  | inhibition at 0.1 µM [1]: 25%; Selectivity ratio [2]: 1.07; inhibition [3]: 27%
COC(=O)C1=C(C)NC(C)=C(C(=O)OCC(C)C)C1c1cccc([N+](=O)[O-])c1 (configuration not stated) | 0.96 | 90 | 94 |  |  | 
CCOC(=O)C1=C(C)NC(C)=C(C(=O)OC)C1c1cccc([N+](=O)[O-])c1 (configuration not stated) [NITRENDIPINE] |  |  |  |  |  | inhibition at 0.1 µM [1]: 62%; Selectivity ratio [2]: 0.55; inhibition [3]: 34%
CCOC(=O)C1=C(C)NC(C)=C(C(=O)OCC)C1c1ccc(Cl)c([N+](=O)[O-])c1 | 0.77 | 66 | 86 |  |  | 
CCOC(=O)C1=C(C)NC(C)=C(C(=O)OCC)C1c1ccc2ccccc2c1 | 0.75 | 12 | 16 |  |  | 
CC1=C(C(=O)OC(C)(C)C)C(c2cccc([N+](=O)[O-])c2)C(C(=O)OC(C)(C)C)=C(C)N1 |  |  |  |  |  | inhibition at 0.1 µM [1]: 32%; Selectivity ratio [2]: 0.69; inhibition [3]: 22%
CC1=C(C(=O)OCC(C)C)C(c2cccc([N+](=O)[O-])c2)C(C(=O)OCC(C)C)=C(C)N1 | 1.14 | 59 | 52 |  |  | 
CCOC(=O)C1=C(C)NC(C)=C(C(=O)OCC)C1C1CCCCC1 | 0.81 | 21 | 26 |  |  | 
CCOC(=O)C1=C(C)NC(C)=C(C(=O)OCC)C1c1ccccc1-c1ccccc1 | 0.89 | 65 | 73 |  |  | 
CCOC(=O)C1=C(CC)NC(CC)=C(C(=O)OCC)C1c1cccc([N+](=O)[O-])c1 |  |  |  |  |  | inhibition at 0.1 µM [1]: 52%; Selectivity ratio [2]: 0.71; inhibition [3]: 37%
CCOC(=O)C1=C(C)NC(C)=C(C(=O)OCC)C1c1cc(C(F)(F)F)cc(C(F)(F)F)c1 | 1 | 38 | 38 |  |  | 
CCOC(=O)C1=C(C)N=C(C)/C(=C(/O)OCC)C1c1ccncc1 (configuration not stated) | 0.56 | 15 | 27 |  |  | 
CCOC(=O)C1=C(C)NC(C)=C(C(=O)OCC)C1c1ccccc1 |  |  |  |  |  | inhibition at 0.1 µM [1]: 48%; Selectivity ratio [2]: 0.85; inhibition [3]: 41%
CC1=C(C(=O)OC(C)C)C(c2cccc([N+](=O)[O-])c2)C(C(=O)OC(C)C)=C(C)N1 | 0.86 | 66 | 77 |  |  | 
CCOC(=O)C1=C(CC)NC(C)=C(C(=O)OC)C1c1cccc([N+](=O)[O-])c1 (configuration not stated) |  |  |  |  |  | inhibition at 0.1 µM [1]: 76%; Selectivity ratio [2]: 0.72; inhibition [3]: 55%
CCOC(=O)C1=C(C)NC(C)=C(C(=O)OCC)C1c1ccoc1 | 0.57 | 32 | 56 |  |  | 
CCOC(=O)C1=C(C)NC(C)=C(C(=O)OCC)C1c1cc([N+](=O)[O-])ccc1Cl | 0.92 | 89 | 97 |  |  | 
CCOC(=O)C1=C(C)NC(C)=C(C(=O)OCC)C1c1ccccc1I | 0.99 | 95 | 96 |  |  | 
CCOC(=O)C1=C(C)NC(CC)=C(C(=O)OCC)C1c1cccc([N+](=O)[O-])c1 (configuration not stated) | 0.95 | 88 | 93 |  |  | 
CCOC(=O)C1=C(C(F)(F)F)NC(C(F)(F)F)=C(C(=O)OCC)C1c1cccc([N+](=O)[O-])c1 | 1.11 | 38 | 34 |  |  | 
COC(=O)C1=C(C)NC(C)=C(C(=O)OC(C)(C)C)C1c1cccc([N+](=O)[O-])c1 (configuration not stated) [MEBUDIPINE] | 0.93 | 85 | 91 |  |  | 
CCOC(=O)C1=C(C)NC(C)=C(C(=O)OCC)C1c1cc(Br)cc(Br)c1 | 0.98 | 72 | 74 |  |  | 
CCOC(=O)C1=C(C)NC(C)=C(C(=O)OCC)C1c1cccc(Br)c1 |  |  |  |  |  | inhibition at 0.1 µM [1]: 82%; Selectivity ratio [2]: 0.98; inhibition [3]: 80%
COC(=O)C1=C(C)NC(C)=C(C(=O)OC)C1c1ccccc1[N+](=O)[O-] [NIFEDIPINE] |  |  |  |  |  | inhibition at 0.1 µM [1]: 69%; Selectivity ratio [2]: 0.67; inhibition [3]: 46%
CCOC(=O)C1=C(C(F)(F)F)NC(C(F)(F)F)=C(C(=O)OCC)C1c1cccc(C(F)(F)F)c1 | 1.1 | 67 | 61 |  |  | 

SMILES | Selectivity ratio [4] | inhibition [5] [%] | inhibition at 0.2 µM [6] [%] | IC50 [7] [nM] | IC50 [8] [nM] | further results
CCOC(=O)C1=C(C)NC(C)=C(C(=O)OCC)C1c1cccc(F)c1 |  |  |  |  |  | inhibition at 0.1 µM [1]: 64%; Selectivity ratio [2]: 0.75; inhibition [3]: 48%
CCOC(=O)C1=C(C)NC(C)=C(C(=O)OCC)C1c1ccsc1 | 0.93 | 50 | 54 |  |  | 
CCOC(=O)C1=C(C)NC(CO)=C(C(=O)OCC)C1c1cccc([N+](=O)[O-])c1 (configuration not stated) |  |  |  | 45 | 49 | 
CCCCC1=C(C(=O)OCC)C(c2cccc([N+](=O)[O-])c2)C(C(=O)OCC)=C(C)N1 (configuration not stated) |  |  |  | 20 | 20 | 
CCOC(=O)C1=C(C)NC(C)=C(C(=O)OCCOC)C1c1cccc([N+](=O)[O-])c1 (configuration not stated) |  |  |  | 82 | 16 | 
CCOC(=O)C1=C(C)NC(C=CC(=O)OC)=C(C(=O)OCC)C1c1cccc([N+](=O)[O-])c1 (mixture of isomers) |  |  |  | 213 | 313 | 
CCOC(=O)C1=C(C)NC(C)=C(C(=O)OCC)C1c1cccc(F)c1F |  |  |  | 10 | 15 | 
CCOC(=O)C1=C(C)NC(COC(C)=O)=C(C(=O)OCC)C1c1cccc([N+](=O)[O-])c1 (configuration not stated) |  |  |  | 37 | 10 | 
CCOC(=O)C1=C(C)N=C(C)/C(=C(/O)OCC)C1c1cccs1 (configuration not stated) | 0.87 | 57 | 65 |  |  | 
COC(=O)C1=C(C)NC(C)=C(C(=O)OCc2cccs2)C1c1cccc([N+](=O)[O-])c1 (configuration not stated) |  |  |  | 23 | 31 | 
C#CCCOC(=O)C1=C(C)NC(C)=C(C(=O)OC)C1c1cccc([N+](=O)[O-])c1 (configuration not stated) |  |  |  | 35 | 31 | 
CCCC1C(C(=O)OCC)=C(C)NC(C)=C1C(=O)OCC | 0.86 | 36 | 42 |  |  | 
COC(=O)C1=C(C)NC(C)=C(C(=O)OC(C)C)C1c1cccc([N+](=O)[O-])c1 (configuration not stated) | 0.93 | 89 | 96 |  |  | 
CCOC(=O)C1=C(C)NC(C)=C(C(=O)OCC)C1(C)c1ccccc1 |  |  |  | 2140 | 630 | 
CC1=C(C#N)C(c2cccc(F)c2F)C(C#N)=C(C)N1 |  |  |  | 1150 | 1610 | 
COC(=O)C1=C(C)NC(C)=C(C(=O)OCCC#N)[C@H]1c1cccc([N+](=O)[O-])c1 |  |  |  | 589 | 143 | 
CCOC(=O)C1=C(C)NC(COC(=O)c2ccccc2)=C(C(=O)OCC)C1c1cccc([N+](=O)[O-])c1 (configuration not stated) |  |  |  | 170 | 210 | 
CCOC(=O)C1=C(C)NC(COC)=C(C(=O)OC)C1c1cccc([N+](=O)[O-])c1 (configuration not stated) |  |  |  | 96 | 14 | 
CCOC(=O)C1=C(C)NC(C)=C(C(=O)OCC)C1c1csc2ccccc12 | 0.7 | 57 | 80 |  |  | 
COC(=O)C1=C(C)NC(C)=C(C(=O)OCCNC(=O)C(F)(F)F)C1c1cccc([N+](=O)[O-])c1 (configuration not stated) |  |  |  | 550 | 410 | 
CCOC(=O)C1=C(C)NC(C)=C(C(=O)OCC)C1c1cccc(Cl)c1 |  |  |  |  |  | inhibition at 0.1 µM [1]: 58%; Selectivity ratio [2]: 1.02; inhibition [3]: 59%
COC(=O)C1=C(C)NC(C)=C(C(=O)OC2Cc3ccccc3C2)C1c1cccc([N+](=O)[O-])c1 (configuration not stated) |  |  |  | 43 | 72 | 
COC(=O)C1=C(C)NC(C)=C(C(=O)OC2C=CCCC2)C1c1cccc([N+](=O)[O-])c1 (configuration not stated) |  |  |  | 10 | 10 | 
COC(=O)C1=C(C)NC(C)=C(C(=O)OCc2ccc3c(c2)OCO3)C1c1cccc([N+](=O)[O-])c1 (configuration not stated) |  |  |  | 22 | 13 | 
COC(=O)C1=C(C)NC(C)=C(C(=O)OCCCOc2ccccc2)C1c1cccc([N+](=O)[O-])c1 (configuration not stated) |  |  |  | 11 | 9 | 
